Here are results for one molecule from ChEMBL document CHEMBL4406881, “Design, synthesis and biological evaluation of benzoylacrylic acid shikonin ester derivatives as irreversible dual inhibitors of tubulin and EGFR” (Bioorg Med Chem, 2019).

The nature of data set [1]: Cytotoxicity against human LO2 cells assessed as reduction in cell viability after 24 hrs by MTT assay. In kind it is cell-based, L02. The procedure, abridged:
(§1)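 MTT colorimetric assay. Cells in log phase in medium with 10% FBS were seeded at 10⁴ cells/well and left overnight at 37 °C, 5% CO₂ to reattach. Compounds were added at 0.1, 1, 10 and 100 μM in 10% FBS for 24 h. IC50 reported as mean ± SD of three independent experiments.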

Another data set concerns MCF7. In words: Antiproliferative activity against human MCF7 cells assessed as reduction in cell viability after 24 hrs by MTT assay. The format is functional, cell-based. The settings on record: MCF7, 24 h. In outline: as §1
Background: Tetrazolium assays rely on reduction of a dye to a coloured formazan, in cell work by metabolically active cells.

For another data set, the system named is NCI-H1975. Kind of data set: Antiproliferative activity against human NCI-H1975 cells assessed as reduction in cell viability after 24 hrs by MTT assay. In kind it is functional, cell-based. The conditions noted are these: NCI-H1975, 24 h. In outline:
as §1

For data set [2], the system named is A549. In words: Induction of apoptosis in human A549 cells assessed as necrotic cells after at 4 uM 24 hrs by Annexin-V/PI staining based flow cytometry analysis (reference value: 1.81%). The format is functional. The procedure, abridged:
(§2)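 A549 cells seeded overnight at 37 °C, 5% CO2, then exposed to 0, 2, 4, 8 or 12 µM for 24 h (dose series) or 8 µM for 0, 12, 24, 36 h (time series). Harvested, PBS-washed, stained with Annexin V-FITC and PI in binding buffer 15 min at room temperature in the dark, analysed by flow cytometry; three independent experiments.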

In data set [3] the test system is A549. Kind of data set: Induction of apoptosis in human A549 cells assessed as viable cells at 8 uM after 36 hrs by Annexin-V/PI staining based flow cytometry analysis (reference value: 88.4%). The format is functional. The settings on record: A549, 36 h, read-out: Activity. The procedure, abridged: as §2
A general note: A flow cytometer gives signals particle by particle.

Data set [4] relates to A549. Kind of data set: Induction of apoptosis in human A549 cells assessed as reduction in Bcl-2 expression at 2 to 8 uM after 24 hrs by Western blot analysis. The format is functional, cell-based. The procedure, abridged: (§3)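 A549 cells in 6-well plates were lysed in RIPA buffer with protease inhibitors on ice for 30 min and cleared at 4 °C. Protein was quantified by BCA, run on SDS-PAGE and transferred to PVDF. Membranes were blocked with milk, probed with primary antibody (1:1000) overnight at 4 °C, then secondary antibody (1:3000-1:5000) 1 h at RT. Detection by ECL; band densitometry normalised to GAPDH (β-actin also used). Three independent experiments.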
In general terms: In western blotting, separated proteins are transferred to a membrane and probed.

Data set [5] deals with A549. In words: Induction of apoptosis in human A549 cells assessed as reduction in caspase-9 expression at 2 to 8 uM after 24 hrs by Western blot analysis. The format is functional, cell-based. The procedure, abridged: as §3
Data set [6] relates to A549. Kind of data set: Induction of apoptosis in human A549 cells assessed as increase in Bax expression at 2 to 8 uM after 24 hrs by Western blot analysis. The format is functional, cell-based. The procedure, abridged: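 Western blot of A549 cells treated for 24 h. Lysates in RIPA buffer were run on SDS-PAGE and transferred to PVDF. Primary antibody at 1:1000 overnight at 4 °C, secondary antibody at 1:3000-1:5000 for 1 h, ECL detection. Densitometry was normalised to GAPDH; mean ± S.E.M. from three independent experiments.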

For data set [7], the system named is A549. In words: Induction of apoptosis in human A549 cells assessed as low mitochondrial membrane potential at 8 uM after 12 hrs by JC-1 staining-based flow cytometric analysis (reference value: 6.3%). The format is functional.
For data set [8], the system named is A549. Kind of data set: Induction of apoptosis in human A549 cells assessed as high mitochondrial membrane potential at 12 uM after 12 hrs by JC-1 staining-based flow cytometric analysis (reference value: 90.6%). In kind it is functional. The procedure, abridged: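 JC-1 staining of A549 cells treated for 12 h. CCCP-treated wells, 20 min at 37 °C, served as positive control. Collected cells were incubated with JC-1 solution at 37 °C for 30 min, washed, and analysed by flow cytometry for the fraction with high ΔΨm and for PI-positive cells. Results are mean ± S.E.M. of three replicates.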

Data set [9] has as its system A549. Kind of data set: Cell cycle arrest in human A549 cells assessed as accumulation at S phase at 2 uM after 24 hrs by RNAse A/ PI staining based flow cytometric analysis (reference value: 17.23%). In kind it is functional. In outline: (§4)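 A549 cells at 5.0×10^4 per well were grown 12 h at 37 °C. Treatment was 0, 2, 4 or 8 µM for 24 h, or 8 µM for 0, 12, 24 or 36 h. Cells were fixed in 70% ethanol at −20 °C for at least 12 h, then stained in PBS with 0.1 mg/mL RNase A and 5 µg/mL PI. At least 10,000 events per sample were collected by flow cytometry to give G0/G1, S and G2/M percentages.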

In data set [10] the test system is A549. Kind of data set: Cell cycle arrest in human A549 cells assessed as accumulation at G2/M phase at 2 uM after 24 hrs by RNAse A/ PI staining based flow cytometric analysis (reference value: 9.47%). The format is functional. The procedure, abridged:
as §4

In data set [11] the test system is A549. Kind of data set: Cell cycle arrest in human A549 cells assessed as accumulation at G1 phase at 4 uM after 24 hrs by RNAse A/ PI staining based flow cytometric analysis (reference value: 73.30%). The format is functional. In outline:
as §4

Data set [12] deals with A549. In words: Cell cycle arrest in human A549 cells assessed as accumulation at G2/M phase at 4 uM after 24 hrs by RNAse A/ PI staining based flow cytometric analysis (reference value: 9.47%). The format is functional. In outline:
as §4

Data set [13] has as its system A549. In words: Inhibition of Wnt/beta-catenin signaling pathway in human A549 cells assessed as reduction in beta-catenin expression in cytoplasm by Western blot analysis. The format is cell-based. The procedure, abridged:
as §3

For data set [14], the system named is A549. Kind of data set: Inhibition of Wnt/beta-catenin signaling pathway in human A549 cells assessed as increase in axin-2 expression by Western blot analysis. In kind it is cell-based. In outline: as §3
Data set [15] addresses Epidermal growth factor receptor (Homo sapiens, UniProt P00533). Kind of data set: Inhibition of EGFR signalling in human A549 cells assessed as reduction in ERK phosphorylation after 24 hrs by Western blot analysis. The format is cell-based. In outline:
as §3

The subject of data set [16] is A549. In words: Antitumor activity against ip dosed human A549 cells xenografted in Balb/c mouse assessed as inhibition of tumor growth administered once every two days for 32 days measured for every 2 days. The format is functional, organism-based. The procedure, abridged: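 Female BALB/c nude mice, 5-6 weeks old, injected in the flank with 6×10^6 A549 cells in 0.1 mL ice-cold PBS. After two weeks, tumours averaging 90 mm³ were allocated by volume to 5 groups of n = 8. Drugs in DMSO were given ip once every two days, 16 doses in total; a DMSO vehicle group served as control. Tumour volume (L×S²/2) and body weight were recorded every two days; mice were killed on day 32.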

The next data set has as its target Tubulin (Homo sapiens) (UniProt P68371+Q9H4B7+P0DPH7+P68366+Q13509+Q71U36+P04350+Q3ZCM7+P07437+P68363+Q9BQE3+Q6PEY2+Q13885+Q9BVA1+Q9BUF5). Kind of data set: Inhibition of microtubule polymerization in human A549 cells assessed as polymerized tubulin expression at 8 uM after 24 hrs by immuno blot analysis (reference value: 0.85). The format is cell-based. In outline: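 Cells were lysed in hypotonic buffer 5 min at 37 °C and centrifuged 10000 rpm, 10 min, 25 °C. Soluble (supernatant) and polymerised (pellet) tubulin fractions were resolved by SDS-PAGE in equal amounts and immunoblotted for β-tubulin.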

Data set [17] has as its system A549. Kind of data set: Cell cycle arrest in human A549 cells assessed as accumulation at S phase at 8 uM after 36 hrs by RNAse A/ PI staining based flow cytometric analysis (reference value: 19.66%). The format is functional. In outline: as §4
Data set [18] deals with A549. In words: Cell cycle arrest in human A549 cells assessed as accumulation at G2/M phase at 8 uM after 36 hrs by RNAse A/ PI staining based flow cytometric analysis (reference value: 12.65%). In kind it is functional. The procedure, abridged:
as §4

A word on the CC50: it is the concentration giving 50% cytotoxicity. As usually defined, the IC50 is the concentration that gives 50% inhibition.

The source made the active and inactive calls. No cut-off for these calls is given here.

Sequence of Epidermal growth factor receptor (P00533 whole entry): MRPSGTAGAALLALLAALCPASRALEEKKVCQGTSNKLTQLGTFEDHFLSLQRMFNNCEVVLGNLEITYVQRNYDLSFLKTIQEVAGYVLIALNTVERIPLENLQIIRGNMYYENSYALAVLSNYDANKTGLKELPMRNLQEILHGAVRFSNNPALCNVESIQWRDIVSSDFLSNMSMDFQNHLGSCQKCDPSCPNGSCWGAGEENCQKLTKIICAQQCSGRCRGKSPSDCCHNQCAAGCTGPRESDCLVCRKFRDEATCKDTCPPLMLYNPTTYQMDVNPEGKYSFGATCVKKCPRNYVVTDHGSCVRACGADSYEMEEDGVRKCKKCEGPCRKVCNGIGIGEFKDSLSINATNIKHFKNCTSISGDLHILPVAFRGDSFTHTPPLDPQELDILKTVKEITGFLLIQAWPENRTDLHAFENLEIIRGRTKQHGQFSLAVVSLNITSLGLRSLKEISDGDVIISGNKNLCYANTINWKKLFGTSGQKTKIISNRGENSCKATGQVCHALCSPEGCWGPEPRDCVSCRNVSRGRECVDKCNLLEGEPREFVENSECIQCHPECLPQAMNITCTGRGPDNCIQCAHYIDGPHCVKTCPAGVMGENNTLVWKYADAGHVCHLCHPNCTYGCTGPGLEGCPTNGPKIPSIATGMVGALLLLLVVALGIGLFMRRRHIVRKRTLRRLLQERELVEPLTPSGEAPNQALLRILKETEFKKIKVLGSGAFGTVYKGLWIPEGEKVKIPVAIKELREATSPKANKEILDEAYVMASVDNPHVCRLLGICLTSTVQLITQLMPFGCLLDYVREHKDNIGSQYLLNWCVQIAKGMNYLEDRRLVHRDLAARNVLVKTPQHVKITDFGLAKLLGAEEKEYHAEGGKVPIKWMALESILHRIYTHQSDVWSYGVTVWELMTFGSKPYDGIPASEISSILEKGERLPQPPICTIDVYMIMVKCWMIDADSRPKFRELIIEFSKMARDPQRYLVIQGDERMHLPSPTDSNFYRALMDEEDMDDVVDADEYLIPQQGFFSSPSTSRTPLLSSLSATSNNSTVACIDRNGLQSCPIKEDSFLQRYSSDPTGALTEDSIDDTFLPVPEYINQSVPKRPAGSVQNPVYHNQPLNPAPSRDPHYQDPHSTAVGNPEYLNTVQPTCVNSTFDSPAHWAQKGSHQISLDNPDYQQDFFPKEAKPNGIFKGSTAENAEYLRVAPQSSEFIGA

In the case of `CC(C)=CC[C@@H](OC(=O)/C=C\C(=O)c1ccc(F)cc1)C1=CC(=O)c2c(O)ccc(O)c2C1=O`, the CC50 at 24 h in data set [1] is 89.2 µM. The IC50 with MCF7 was found to be 8.9 µM; in the data set with NCI-H1975 it was 9.43 µM. Moreover, the Activity with A549 [2] is reported as 0.175%; in the data set on A549 [7], 39.3%; with A549 [8] it was 38.6%; in the data set with A549 [9], 22.93%; with A549 [10], 15.4%; with A549 [11], 59.17%. Further, the Activity in the data set on A549 [12] was 21.03%; in the data set with A549 [16] it was “Dose-dependent effect”; with A549 [17], 22.57%; in the data set with A549 [18], 46.55%. In addition, the viability at 8 µM with A549 [3] was 12.2%. Further, the result with A549 [4], with A549 [5] and in the data set with A549 [6] was Active. The inhibition result (in the data set with A549 [13]; in the data set with A549 [14]; in data set [15]) was “Dose-dependent effect” in each case. For the same molecule, at Tubulin (Homo sapiens), the fold change (FC) amounted to 0.69.
